# OXTR ag – activates the human oxytocin receptor; CHO-OTR cells, Fluo-8 calcium fluorescence; normalized: DMSO 0%, oxytocin 100%; P30559; activation, % at 3 µM; hit rate 0.32% among 320,000;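 active = activation above the mean of all tested compounds plus 3 SD, cutoff set per screening run, cut at about 20% in these data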;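 also: peak over basal fluorescence ratio from a 100 s FLIPR kinetic read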
# Target sequence (P30559 whole entry, looked up): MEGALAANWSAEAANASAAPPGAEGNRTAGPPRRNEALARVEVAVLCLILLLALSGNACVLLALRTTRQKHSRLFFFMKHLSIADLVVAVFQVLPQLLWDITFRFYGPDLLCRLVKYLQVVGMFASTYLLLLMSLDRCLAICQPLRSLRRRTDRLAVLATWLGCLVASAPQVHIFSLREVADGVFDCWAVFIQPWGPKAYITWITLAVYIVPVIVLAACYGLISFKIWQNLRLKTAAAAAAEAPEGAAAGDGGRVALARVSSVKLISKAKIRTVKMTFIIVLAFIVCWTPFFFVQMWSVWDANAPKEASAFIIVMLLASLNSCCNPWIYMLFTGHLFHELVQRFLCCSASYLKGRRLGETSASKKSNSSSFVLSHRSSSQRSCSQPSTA
# OXTR potentiate – potentiates the human oxytocin receptor response | hit rate 0.061% among 320,000 | CHO-OTR cells, Fluo-8 calcium fluorescence, potentiator mode; 0% = oxytocin EC15, 100% = EC100 | activation, % at 3 µM | P30559;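 active = activation above that plate's cutoff, the mean activation of tested compounds plus 3 SD, cut at about 6.6% in these data, passing the limit was not always enough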;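 also: 100% uses oxytocin at 75 nM as the full agonist control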
#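 Assay system: CHO cell line stably expressing human OTR | Also added: Oxytocin at about EC15, sub-maximal agonist stimulus | Times: Compound 6 min at room temperature before oxytocin, 100 s read | Measured by: Fluo-8 intracellular calcium fluorescence, ex 470-495, em 515-575 nm | Controls: EC15 oxytocin alone as 0%, 75 nM oxytocin as 100%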
# V1R ag counter – V1a receptor agonism, counter-screen for OXTR agonists. CHO-V1R cells, Fluo-8 calcium fluorescence, agonist mode; 0% DMSO, 100% 3 nM vasopressin. P37288. hit rate 0.25% among 320,000. activation, % at 3 µM;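 active = activation above the mean activation of all tested compounds plus 3 SD, per screening run, cut at about 20% in these data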;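 also: signal is peak over basal fluorescence ratio across a 100 second FLIPR read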
# CHO parental Ca – signal in parental CHO cells, OX1R antagonist counter-screen. hit rate 0.63% among 330,000. inhibition, % at 5.6 µM. parental CHO-K1, ATP-induced calcium, Fluo-8 fluorescence;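 active = inhibition above that plate's mean sample inhibition plus 3 SD, cut at about 26% in these data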;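 also: 0% = ATP-challenged DMSO wells and 100% = DMSO wells without ATP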
#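 Test system: untransfected parental CHO cell line. Compound: one dose, 5.6 µM nominal. Detection: intracellular calcium via Fluo-8 no-wash fluorescent dye. Measure: % inhibition. Benchmarks: ATP-challenged DMSO wells low, unchallenged DMSO wells high.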
# OX1R antag-1 – antagonists of human orexin 1 receptor; O43613; CHO/OX1R cells, Fluo-8 calcium fluorescence, orexin A; inhibition, % at 5 µM; hit rate 0.43% among 330,000;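 active = inhibition above its plate's threshold, mean inhibition of all tested compounds on the plate plus 3 SD, cut at about 37% in these data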;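 also: 0% = orexin A challenge wells and 100% = SB-334867-A antagonist wells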
# OX1R antag-2 – OX1R (human) antagonism; O43613; OX1R-expressing cells, FRET antagonist read-out; inhibition, % at 6.6 µM; hit rate 1.8% among 330,000; AID 485270; in the data active = inhibition mostly above about 38%, no sharp cut-off; inactive = mostly below about 40%;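 also: 0% = agonist challenge alone and 100% = reference antagonist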
# * = called active by the depositor. Only some compounds are listed: those with a hit (about 2.7% of all), similar ones and a draw of the others.
SMILES,OXTR ag,OXTR potentiate,V1R ag counter,CHO parental Ca,OX1R antag-1,OX1R antag-2
C/C(=N\Nc1ccc(C(=O)O)cc1)c1ccc(Cl)s1,24*,-16,34*,20,15,1
COc1cccc(CN(C)C(=O)c2cc(COc3c(F)cccc3F)on2)c1,0,-10,0,-10,-19,26
Cc1c(N(C)S(=O)(=O)c2cc(C(=O)NCC3CCCO3)ccc2Cl)c(=O)n(-c2ccccc2)n1C (centres undefined),0,-15,-1,-22,-24,17
Cc1nc(NC(=O)COC(=O)c2ccc(CO)cc2)c(Cl)cc1Cl,1,-9,0,-1,-30,8
CC(=O)Nc1ccc(S(=O)(=O)NC2=C(N3CCN(C)CC3)C(=O)c3ccccc3C2=O)cc1,1,-5,1,-8,-7,68*
CN(C)c1ccc(/C=C(\C#N)C(=O)OCC(=O)N(C)C2CCS(=O)(=O)C2)cc1 (centres undefined),2,-3,3,-4,1,35*
Cc1cc(C)c2c(N)c(C(=O)N/N=C/c3cccnc3)sc2n1,1,-11,0,-8,-19,47*
COc1ccccc1C(=O)Nc1ccccc1SC(=O)c1ccccc1OC,-1,-11,1,19,10,-1
COc1ccc(NC(=O)c2ccc(CNS(=O)(=O)c3cccc(OC)c3)cc2)cc1,5,-10,4,2,-3,22
O=C(NCCCN1CCOCC1)c1ccc(CSc2ccc(Cl)cc2)cc1,10,-26,9,5,-9,15
Cc1cc(C(=O)NC2CCCc3c2cnn3-c2cccc(C)c2C)n(C)n1 (centres undefined),11,-16,12,55*,25,54
O=[N+]([O-])c1ccc(N/N=C/c2c[nH]c3ccccc23)c(S(=O)(=O)Nc2ccc(Cl)cc2)c1,1,-11,1,5,2,5
COc1ccc(CCN(C)C(=O)c2cc(-c3ccccc3)nc3ccc(C)cc23)cc1OC,0,-5,2,-22,-11,70*
C=C(C)COc1ccc(-c2[nH]ncc2Oc2ccccc2OC)c(O)c1,-1,-9,0,-3,1,16
CS(=O)(=O)c1ccc(C(=O)OCC(=O)NC(=O)C2CCCCC2)cc1[N+](=O)[O-],2,-20,5,17,6,49*
CCCn1c(C(CO)Nc2nc(C)cs2)nc2ccccc21 (centres undefined),1,0,0,1,-13,14
COCCN(C(=O)C1CC(=O)N(Cc2ccccc2)C1)c1nc(-c2ccc([N+](=O)[O-])cc2)cs1 (centres undefined),-1,-7,1,2,1,5
O=C(Nc1cccc(Cl)c1)Nc1nc(-c2ccccc2)cs1,7,-28,9,37*,34,46
O=C(O)C1Cc2ccccc2CN1C(=O)CCl (centres undefined),0,-7,0,9,-4,16
CN(C)c1ccc(-c2ccc3oc(-c4ccsc4)cc(=O)c3c2)cn1,0,-7,0,-18,-4,57*
Cc1ccc(C)c(C(=O)C(C)Sc2nc3nn(-c4ccccc4)c(=O)c-3c3n2CCCCC3)c1 (centres undefined),-1,7,0,-19,-26,10
COc1ccc(C2CC3(CC(C)(C)NC(SC)=N3)Oc3cc(O)cc(C)c32)cc1 (centres undefined),39*,-10,51*,-9,-4,-30
CCCNC(=O)C(Cc1ccc(Br)cc1)NC(=O)c1ccc(C#N)cc1 (centres undefined),-1,-5,0,-10,-18,-2
CC(=O)[C@]1(O)Cc2c(O)c3c(c(O)c2[C@@H](O[C@H]2C[C@H](N)[C@H](O)[C@H](C)O2)C1)C(=O)c1ccccc1C3=O,77*,-16,40*,37*,42*,53
Cn1c(Cc2nc(-c3cnccn3)no2)nnc1SCC(=O)Nc1ccccc1,0,5,-1,-4,-12,21
Clc1cccc(Cl)c1/C=C/c1nc2ccccc2[nH]1,-3,-2,-2,-26,-20,50*
Cc1cccc(Nc2nc(-c3ccccn3)cs2)n1,-1,-4,0,-5,20,66*
CN(C)S(=O)(=O)c1cccc2nsnc12,0,-9,2,-5,-8,35*
Nc1nc(CSC(=S)N2CCCCC2)nc(Nc2ccccc2)n1,-2,4,0,-22,11,69*
